Active and inactive are the calls of the source. No cut-off for these calls is given here.
How the values were obtained:
[1] = Cytotoxicity against HPDEC assessed as decrease in cell proliferation after 72 hrs by MTT assay; format: cell-based; details: Homo sapiens
Procedure, shortened: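 MTT assay. Cells (3000–8000/well) attached overnight in RPMI1640 with 10% FBS; the GR line was kept with 200 nM gemcitabine. Serial dilutions (30 nM–10 μM for most lines) were applied for 72 h. MTT was added at a final 300 μg/mL for 3 h at 37°C, formazan was dissolved in DMSO and A570 read. Inhibition = (1 − OD treated/OD control) × 100. IC50 given as mean ± SD, three independent experiments.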

[2] = Induction of compound aggregation
MIA PaCa-2 [3] = assay: Induction of reactive oxygen species generation in human MIAPaCa2 cells assessed as upregulation of HMOX1 gene expression after 4 hrs by Bru-seq analysis; format: functional, cell-based
BXPC-3 = assay: Induction of reactive oxygen species generation in human BxPC3 cells assessed as upregulation of HO-1 expression at 2 uM after 4 to 24 hrs by Western blot analysis; format: functional, cell-based
Procedure, shortened: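 Immunoblotting. Cells (4×10^5) in 60 mm dishes were treated, lysed 30 min at 4°C and quantified by BCA. 40 μg protein was run on SDS-PAGE and transferred to PVDF. Primary antibodies (1:1000) incubated overnight at 4°C, then Dylight 800 secondary, with fluorescent scanning. Bands were normalized to GAPDH or actin loading controls. Mean ± SD, three independent experiments, Student's t-test.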

MIA PaCa-2 [4] = assay: Downregulation of Sp1 gene expression in human MIAPaCa2 cells at IC50 to 5 times IC50 after 4 hrs by Bru-seq analysis; format: functional, cell-based
MIA PaCa-2 [5] = assay: Downregulation of Sp3 gene expression in human MIAPaCa2 cells at IC50 to 5 times IC50 after 4 hrs by Bru-seq analysis; format: functional, cell-based
MIA PaCa-2 [6] = assay: Downregulation of Sp4 gene expression in human MIAPaCa2 cells at IC50 to 5 times IC50 after 4 hrs by Bru-seq analysis; format: functional, cell-based
MIA PaCa-2 [7] = assay: Inhibition of mtDNA transcription from HSP2 promoter in human MIAPaCa2 cells at 5 times IC50 after 4 hrs by Bru-seq analysis; format: functional, cell-based
Procedure, shortened: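 Nascent RNA sequencing (Bru-seq): 4×10^6 MIA PaCa-2 cells seeded in 10 cm dishes, treated next day for 4 h with drug or DMSO. Bromouridine (2 mM final) added for the last 30 min. Total RNA taken in TRIZOL; labeled RNA immunocaptured, converted to cDNA libraries and deep sequenced. Signal compared with DMSO-treated cells.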

MIA PaCa-2 [8] = assay: Antitumor activity against human MIAPaCa2 cells xenografted in NOD/SCID mouse assessed as tumor volume at 5 mg/kg, ip administered 5 times a week until day 44 (reference value: 1291 +/- 168 mm'3); format: functional
Mus musculus [9] = assay: Toxicity in NOD/SCID mouse xenografted with human MIAPaCa2 cells assessed as microscopic changes in heart at 5 mg/kg, ip administered 5 times a week until day 44 by hematoxylin and eosin staining-based inverted microscopic method; format: organism-based; details: in vivo
Procedure, shortened: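 Necropsy after the 44-day ip course in MIA PaCa-2 xenograft-bearing NOD/SCID mice: heart, kidney, liver, lung, spleen and pancreas fixed in 10% neutral buffered formalin, paraffin-embedded, sectioned and stained with hematoxylin and eosin. Sections examined by inverted microscope at 20X, compared with vehicle-treated animals.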

Mus musculus [10] = assay: Induction of reactive oxygen species generation in tumor of NOD/SCID mouse xenografted with MIAPaCa2 cells assessed as upregulation of NQO1 expression at 5 mg/kg, ip administered 5 times a week until day 44 by Western blot method; format: functional, organism-based
MIA PaCa-2 [11] = assay: Antitumor activity against human MIAPaCa2 cells xenografted in NOD/SCID mouse assessed as tumor volume at 5 mg/kg, ip administered 5 times a week for 48 days (reference value: 1503 +/- 189 mm'3); format: functional
Procedure, shortened: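 MIA PaCa-2 subcutaneous xenografts in NOD/SCID mice, randomized at 75 mm3. Test agent was given at 5 mg/kg five times a week. Gemcitabine was given at 15 mg/kg either once weekly for 48 days or twice weekly for 15 days. Groups were n=3–4. Tumor volume was measured by caliper, given as mean ± SEM, and compared by unpaired t test.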

Mus musculus [12] = assay: Toxicity in NOD/SCID mouse xenografted with human MIAPaCa2 cells assessed as body weight loss at 5 mg/kg, ip administered 5 times a week co-administered with gemcitabine at 15 mg/kg administered once a week for 48 days; format: organism-based; details: in vivo, 1152 h
Procedure, shortened: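 MIA PaCa-2 xenografted NOD/SCID mice randomized at 75 mm3 into vehicle (n=4), single-agent (n=3 each) and combination (n=3) arms. Drug given at 5 mg/kg five times a week, gemcitabine at 15 mg/kg once a week, over a 48-day period. Body weight followed; mean ± SEM.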

O=C1C(Nc2ccc(-c3ccccc3)cc2)=CC(=O)c2ncncc21
IC50 [1]: 2.7 µM
Activity [2]: Active
Activity (MIA PaCa-2 [3]): Dose-dependent effect
Activity (BXPC-3): Active
Activity (MIA PaCa-2 [4]): inactive
Activity (MIA PaCa-2 [5]): inactive
Activity (MIA PaCa-2 [6]): inactive
inhibition (MIA PaCa-2 [7]): Active
Activity (MIA PaCa-2 [8]): 308 mm3
Activity (Mus musculus [9]): Non-Toxic
Activity (Mus musculus [10]): Active
Activity (MIA PaCa-2 [11]): 248 mm3
Activity (Mus musculus [12]): Non-Toxic

Reference: ChEMBL document CHEMBL4052826, “Design and Synthesis of Novel Reactive Oxygen Species Inducers for the Treatment of Pancreatic Ductal Adenocarcinoma” (J Med Chem, 2018)
